# Active and inactive are the calls of the source. The calls are words filed in the database; no cut-off is given here.
# Experiments:
# DU-145 [1] = test: Induction of apoptosis in human DU145 cells assessed as viable cells at 5 uM after 24 hrs in presence of TRAIL by Annexin V-FITC/propidium iodide staining-based high content screening assay (reference value: 97.9%); format: functional; conditions: DU-145, 24 h, read-out: Activity
# In short: (§1)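 DU145 seeded 3×10^5/well, grown 24 h, treated 24 h with compound alone or plus TRAIL; harvested, stained with Annexin V-FITC/PI per kit protocol, quantified by high content screening; mean ± SD of three experiments.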
# DU-145 [2] = test: Induction of apoptosis in human DU145 cells assessed as chromatin shrinkage at 5 uM after 24 hrs in presence of TRAIL by Hoechst 33258 staining-based fluorescence microscopic analysis; format: functional, cell-based
# In short: (§2)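 DU145 seeded 1×10^5/well, adhered overnight, treated 24 h with compound alone or combined with TRAIL; stained with Hoechst 33258 for 30 min in the dark; nuclear morphology examined by fluorescence microscopy.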
# MGC-803 = test: Antiproliferative activity against human MGC803 cells after 72 hrs by MTT assay; format: functional, cell-based; conditions: MGC-803, 72 h
# In short: (§3)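 Cells seeded 3,000/well, after 24 h medium replaced with compound at 64, 32, 16, 8, 4, 2, 1, 0.5 µM; 72 h exposure, MTT read-out at 570 nm; IC50 given as mean ± SD.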
# DU-145 [3] = test: Antiproliferative activity against human DU145 cells after 72 hrs by MTT assay; format: functional, cell-based; conditions: DU-145, 72 h; in short: as §3
# PC-3 = test: Antiproliferative activity against human PC3 cells after 72 hrs by MTT assay; format: functional, cell-based; conditions: PC-3, 72 h; in short: as §3
# DU-145 [4] = test: Induction of apoptosis in human DU145 cells assessed as increase in caspase-3/7 activity at 5 uM after 24 hrs in presence of TRAIL by Caspase-Glo 3/7 assay relative to control; format: functional
# In short: (§4)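 DU145 treated 24 h with compound alone or with TRAIL (100 ng/mL); caspase-3/7 activity measured by Caspase-Glo 3/7 luminescent protocol relative to untreated control; three independent experiments, mean ± SD, Student's t test.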
# DU-145 [5] = test: Growth inhibition of human DU145 cells at 2.5 uM after 72 hrs in presence of TRAIL by MTT assay relative to control; format: functional; conditions: DU-145, 72 h, read-out: GI
# In short: (§5)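 DU145 growth inhibition measured by MTT; time course at 24, 48 and 72 h; combination arm used recombinant TRAIL at 100 ng/mL together with compound (2.5 or 5.0 µM); mean ± SD, experiment repeated three times, Student's t test.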
# DU-145 [6] = test: Induction of apoptosis in human DU145 cells assessed as necrotic cells at 5 uM after 24 hrs by Annexin V-FITC/propidium iodide staining-based high content screening assay (reference value: 1.6%); format: functional; in short: as §1
# DU-145 [7] = test: Induction of apoptosis in human DU145 cells assessed as late apoptotic cells at 5 uM after 24 hrs in presence of TRAIL by Annexin V-FITC/propidium iodide staining-based high content screening assay (reference value: 0.2%); format: functional; in short: as §1
# MCF7 = test: Antiproliferative activity against human MCF7 cells after 72 hrs by MTT assay; format: functional, cell-based; conditions: MCF7, 72 h; in short: as §3
# DU-145 [8] = test: Induction of apoptosis in human DU145 cells assessed as increase in caspase-3/7 activity at 2.5 to 10 uM after 24 hrs by Caspase-Glo 3/7 assay; format: functional, cell-based; in short: as §4
# DU-145 [9] = test: Induction of apoptosis in human DU145 cells assessed as early apoptotic cells at 5 uM after 24 hrs in presence of TRAIL by Annexin V-FITC/propidium iodide staining-based high content screening assay (reference value: 0.3%); format: functional; in short: as §1
# DU-145 [10] = test: Induction of apoptosis in human DU145 cells assessed as viable cells at 5 uM after 24 hrs by Annexin V-FITC/propidium iodide staining-based high content screening assay (reference value: 97.9%); format: functional; conditions: DU-145, 24 h, read-out: Activity; in short: as §1
# DU-145 [11] = test: Induction of apoptosis in human DU145 cells assessed as chromatin shrinkage at 5 uM after 24 hrs by Hoechst 33258 staining-based fluorescence microscopic analysis; format: functional, cell-based; in short: as §2
# DU-145 [12] = test: Induction of apoptosis in human DU145 cells assessed as cell rounding at 5 uM after 24 hrs in presence of TRAIL by Hoechst 33258 staining-based fluorescence microscopic analysis; format: functional; in short: as §2
# DU-145 [13] = test: Induction of apoptosis in human DU145 cells assessed as early apoptotic cells at 5 uM after 24 hrs by Annexin V-FITC/propidium iodide staining-based high content screening assay (reference value: 0.3%); format: functional; in short: as §1
# DU-145 [14] = test: Inhibition of colony formation in human DU145 cells after 21 days by crystal violet staining-based assay; format: functional, cell-based
# In short: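 DU145 seeded 4000/well, grown 4 days, then medium with compound at various concentrations for 21 days; PBS washed, fixed in 4% paraformaldehyde, stained with 0.1% crystal violet; colonies (>10 cells) counted; inhibition = (1 − treated/control colonies) × 100%.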
# DU-145 [15] = test: Induction of apoptosis in human DU145 cells assessed as late apoptotic cells at 5 uM after 24 hrs by Annexin V-FITC/propidium iodide staining-based high content screening assay (reference value: 0.2%); format: functional; in short: as §1
# DU-145 [16] = test: Induction of apoptosis in human DU145 cells assessed as cell rounding at 5 uM after 24 hrs by Hoechst 33258 staining-based fluorescence microscopic analysis; format: functional; in short: as §2
# DU-145 [17] = test: Induction of apoptosis in human DU145 cells assessed as formation of apoptotic bodies at 5 uM after 24 hrs in presence of TRAIL by Hoechst 33258 staining-based fluorescence microscopic analysis; format: functional, cell-based; in short: as §2
# DU-145 [18] = test: Growth inhibition of human DU145 cells at 2.5 uM by MTT assay; format: functional, cell-based; conditions: TDE = time-dependent effect; in short: as §5
# DU-145 [19] = test: Induction of apoptosis in human DU145 cells assessed as necrotic cells at 5 uM after 24 hrs in presence of TRAIL by Annexin V-FITC/propidium iodide staining-based high content screening assay (reference value: 1.6%); format: functional; in short: as §1
# DU-145 [20] = test: Growth inhibition of human DU145 cells at 2.5 uM after 24 to 48 hrs by MTT assay; format: functional, cell-based; in short: as §5
# DU-145 [21] = test: Induction of apoptosis in human DU145 cells assessed as formation of apoptotic bodies at 5 uM after 24 hrs by Hoechst 33258 staining-based fluorescence microscopic analysis; format: functional, cell-based; in short: as §2
compound,measurement,setting,value
O=C(COc1ccc(C(=O)/C=C/c2ccccc2Cl)cc1)N[C@H]1CCOC1=O,viability at 5 µM,DU-145 [1],84.8%
same,Activity,DU-145 [2],Active
same,IC50,MGC-803,27.1 µM
same,IC50,DU-145 [3],3.24 µM
same,IC50,PC-3,4.61 µM
same,fold change (FC),DU-145 [4],3
same,inhibition of growth at 2.5 µM,DU-145 [5],50%
same,Activity,DU-145 [6],1.7%
same,Activity,DU-145 [7],1.7%
same,IC50,MCF7,17.4 µM
same,Activity,DU-145 [8],Active
same,Activity,DU-145 [9],13.4%
same,viability at 5 µM,DU-145 [10],90.1%
same,Activity,DU-145 [11],Active
same,Activity,DU-145 [12],Active
same,Activity,DU-145 [13],6.4%
same,inhibition,DU-145 [14],Dose-dependent effect
same,Activity,DU-145 [15],1.7%
same,Activity,DU-145 [16],Active
same,Activity,DU-145 [17],Active
same,growth inhibition (GI),DU-145 [18],Tde
same,Activity,DU-145 [19],0.1%
same,Activity,DU-145 [20],Active
same,Activity,DU-145 [21],Active

# Reference: ChEMBL document CHEMBL4411279, “Synthesis of new chalcone-based homoserine lactones and their antiproliferative activity evaluation” (Eur J Med Chem, 2019)
